Test [1] can be described thus: inhibitors of TNFa-induced NFkB p65 translocation, primary screen, imaging, HUVEC, MLSMR starter and 10KST1 sets (AID 438;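 active means inhibition above 20% together with a positive visual image hit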;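 further: compound added about 3h40 before a 20 min TNFalpha stimulation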;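 on inhibition: signal is the nuclear over cytoplasmic p65 intensity ratio per well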). The settings on record: HUVEC TNFa-induced p65 nuclear translocation; cell count: measured here: nuclei count (cytotoxicity indicator), at 2.08 µM; inhibition: at 2 µM, stronger effect = higher value, 0% TNFa-plus-vehicle, 100% no-TNFa wells.
The nature of test [2]: endothelial E-selectin expression blockers – imaging, HUVEC, immunofluorescence, MLSMR starter and 10KST1 sets, primary screen (AID 487;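 active means visually confirmed hit in the image check and inhibition above 20%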;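 on inhibition: signal is fraction of cell area covered by stained E-selectin grains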;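 on nuclei count: 100% = median nuclei count of all wells on the same plate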). The settings on record: HUVEC TNFalpha-induced E-selectin immunofluorescence imaging, at 2 µM; inhibition: stronger effect = higher value; nuclei count: measured here: cell number, toxicity.
A short description of test [3]: Primary imaging screen for DUSP6 inhibitors that restore phospho-Erk in transfected HeLa cells, chemical complementation (AID 609;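 active means compounds giving at least 50% inhibition in the cell-based MKP-3 phosphatase rescue imaging test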;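 on inhibition: phospho-Erk level distribution per well compared with pooled transfected vehicle control wells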). Conditions: HeLa MKP-3 transfected, phospho-Erk imaging KS statistic, at 10 µM, cells stimulated with TPA for 15 min.
For test [4], the target named is Dual specificity protein phosphatase 6 (Homo sapiens) (UniProt Q16828). The test is described as above. The settings on record: HeLa MKP-3 transfected, phospho-Erk imaging KS statistic; at 10 µM; stronger effect = higher value; cells stimulated with TPA for 15 min.
Test [5] addresses Voltage-gated potassium channel subunit beta-2 (Rattus norvegicus) (UniProt P62483). The test can be described thus: inhibitors of rat Kvbeta2 reductase activity – biochemical, NADPH fluorescence, primary screen (AID 622;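 active means fluorescence slope higher than the sample average by over 3 SD, cut at about -0.22 in these data, passing the limit was not always enough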;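 further: slope of raw intensity against log time taken from 70 to 1610 s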). The settings on record: recombinant KvBeta, 4-cyanobenzaldehyde reduction, at 10 µM, stronger effect = higher value.
For test [6] the target is unchanged. The test can be described thus: enhancers of rat Kvbeta2 NADPH turnover – biochemical, NADPH fluorescence, primary screen (AID 623;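 active means NADPH fluorescence slope more negative than the mean of all samples by about 3 SD, 99.7% confidence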;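 further: fluorescence intensity change per second fitted from 20 to 320 s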). Conditions: Recombinant KvBeta, NADPH fluorescence decrease slope, 10 min; at 10 µM; stronger effect = lower value.
Test [7] addresses Alpha-2C adrenergic receptor (Homo sapiens) (UniProt P18825). The test can be described thus: compounds altering alpha2C-coupled GIRK flux – cell-based, HEK293 alpha2C/GIRK1/2, thallium flux, primary screen (AID 624;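 active means fluorescence slope after compound addition differing from the mean of all screened samples at 99.7% confidence, in either direction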;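 further: slope of fluorescence ratio to pre-addition baseline per second over 15 to 24 s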). The settings on record: thallium flux BTC fluorescence, at 10 µM, actives lie on both sides.
The nature of test [8]: inhibitors of larval lipid processing in zebrafish, primary screen, whole organism, PED6 fluorescence, gall bladder and intestine (AID 686;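 active means a full or partial loss of lipid-probe fluorescence in the fish gall bladder, intestine or both, judged by eye; inactive means no fluorescence loss, or compound toxic to the fish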;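 further: larvae 5 to 7 days old with five fish per well; signal comes from phospholipase A2 cleavage of quenched PED6 carried via bile; overnight exposure to compound and PED6 before scoring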). The settings on record: Zebrafish larvae PED6 lipid processing, fluorescence scoring; screened at 20 µM (by protocol). The gist of the method:
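Test system – live zebrafish larvae aged 5-7 days, whole organism · Buffer or medium – E3 fish medium · Reagent – quenched phospholipase substrate PED6, 100 nM final, ingested by larvae · Doses – 20 µM single dose · Incubation – overnight compound and PED6 incubation · Technique – visual fluorescence microscopy scoring of gall bladder, gut · Read-out basis – visual per-well fluorescence inhibition score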

Test [9] in a line: loss of swimming-algae plug formation – whole organism, Chlamydomonas reinhardtii, WT vs cilia-less mutant, absorbance, 96-well, primary screen (AID 463189).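 Further: 0% = wild type cc124 cells in DMSO and 100% = ciliumless bld1 mutant cells.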 Conditions: Chlamydomonas reinhardtii gravitaxis, OD600 absorbance, 2 days; at 10 µM; stronger effect = higher value.
The mark [10] stands for this setting: measured here: cell density z-score.
[11] abbreviates: measured here: nuclear c-Myc green intensity z-score.
[12] abbreviates: measured here: nuclear pErk red intensity z-score, stronger effect = higher value.

Activity calls are given as the source filed them.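 How the source made its calls, unless noted: active means inhibition at or above 50% relative to wild type and mutant plate controls; inactive means inhibition below 50%.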

This note sets out measurements from PubChem BioAssay.

Chain of Alpha-2C adrenergic receptor (Homo sapiens) (P18825 whole entry, looked up): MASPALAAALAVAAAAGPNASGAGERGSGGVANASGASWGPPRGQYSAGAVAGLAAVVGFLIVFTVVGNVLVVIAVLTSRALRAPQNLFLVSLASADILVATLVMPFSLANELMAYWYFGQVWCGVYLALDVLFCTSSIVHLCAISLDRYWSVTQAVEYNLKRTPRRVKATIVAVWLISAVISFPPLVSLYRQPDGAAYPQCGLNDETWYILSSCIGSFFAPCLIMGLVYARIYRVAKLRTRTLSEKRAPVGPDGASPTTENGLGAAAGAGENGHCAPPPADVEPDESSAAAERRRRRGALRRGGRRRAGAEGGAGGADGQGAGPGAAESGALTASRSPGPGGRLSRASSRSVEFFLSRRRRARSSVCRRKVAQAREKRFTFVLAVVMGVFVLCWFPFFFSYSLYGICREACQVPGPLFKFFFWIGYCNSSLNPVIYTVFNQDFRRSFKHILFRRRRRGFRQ
Chain of Voltage-gated potassium channel subunit beta-2 (Rattus norvegicus) (P62483 whole entry, looked up): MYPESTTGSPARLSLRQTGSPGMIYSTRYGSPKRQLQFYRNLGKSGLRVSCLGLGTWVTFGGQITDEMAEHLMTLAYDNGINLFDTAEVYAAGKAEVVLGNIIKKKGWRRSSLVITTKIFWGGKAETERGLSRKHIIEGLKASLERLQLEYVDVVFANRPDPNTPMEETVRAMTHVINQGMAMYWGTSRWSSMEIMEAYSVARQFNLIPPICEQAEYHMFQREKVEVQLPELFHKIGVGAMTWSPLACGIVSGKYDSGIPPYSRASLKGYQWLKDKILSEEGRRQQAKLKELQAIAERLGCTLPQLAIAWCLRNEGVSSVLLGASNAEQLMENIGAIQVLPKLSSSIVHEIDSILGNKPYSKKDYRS
Chain of Dual specificity protein phosphatase 6 (Homo sapiens) (Q16828 whole entry, looked up): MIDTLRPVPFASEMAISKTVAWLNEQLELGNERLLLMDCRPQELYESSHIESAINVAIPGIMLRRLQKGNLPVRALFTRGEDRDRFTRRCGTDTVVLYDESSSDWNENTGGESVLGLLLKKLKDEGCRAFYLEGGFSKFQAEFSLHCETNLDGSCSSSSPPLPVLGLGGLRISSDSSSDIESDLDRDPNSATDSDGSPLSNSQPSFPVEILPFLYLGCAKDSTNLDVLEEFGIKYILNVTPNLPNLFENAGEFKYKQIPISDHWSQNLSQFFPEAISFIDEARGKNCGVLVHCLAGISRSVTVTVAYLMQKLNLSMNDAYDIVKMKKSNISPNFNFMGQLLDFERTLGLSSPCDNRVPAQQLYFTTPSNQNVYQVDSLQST

One may read the inhibition as the drop in the measured response relative to a control, in per cent. Regarding `Cc1nn(-c2cccc(Cl)c2)c2c1C(c1ccncc1)C(C#N)=C(N)O2` (stereo unspecified), in [1], the cell count was 374. In addition, the inhibition in test [1] was -13.7% (inactive); in test [2] it was -56% (inactive); in [4], 2.46% (inactive); in [9], -1.15% (inactive). For the same molecule, the nuclei count in [2] amounted to 98.8%. Also, the z-score was -2.16 in test [3] (setting [10]), -0.307 in [3] (setting [11]) and -1.54 in test [3] (setting [12]). The fluorescence slope in test [5] is -0.382 (inactive). In addition, in test [6], the NADPH fluorescence slope was 4.7e-05 (inactive). Further, the slope in test [7] was 0.00526 (inactive). Moreover, in test [8], the outcome was inactive.

For the molecule `Cc1cc(C)n(Cc2ccc(C(=O)NCCC3=CCCCC3)o2)n1`, the cell count in test [1] is 333. The inhibition in test [1] is -8% (inactive); in test [2], -28.7% (inactive); in test [4] it was 8.76% (inactive); in test [9], 16.8% (inactive). The nuclei count in test [2] worked out at 119%. The figures for the z-score in [3] (setting [10]), in test [3] (setting [11]) and in [3] (setting [12]) were 0.702, 0.069 and -0.61, respectively. Also, in test [5], the fluorescence slope was -0.456 (inactive). The NADPH fluorescence slope in [6] was -0.000101 (inactive). For the same molecule, the slope in test [7] was 0.00523 (inactive). Further, the result in test [8] was inactive.

As for `N#CC1=C(N)C(C#N)(C#N)[C@H](c2ccncc2)[C@H]2CN(C(=O)OCc3ccccc3)CC=C12`, in test [1], the cell count was found to be 555. Further, the inhibition in test [1] is -9.5% (inactive); in [2], -136% (inactive); in test [4], 20.3% (inactive); in test [9], 7.4% (inactive). Besides, in test [2], the nuclei count stood at 192%. For the same molecule, the z-score is -0.56 in test [3] (setting [10]), -0.0237 in test [3] (setting [11]) and -0.0209 in [3] (setting [12]). The fluorescence slope in test [5] is -0.271 (inactive). The NADPH fluorescence slope in test [6] was -4.4e-06 (inactive). For the same molecule, the slope in [7] was 0.00576 (inactive). In addition, the call in [8] was inactive.

Turning to `CC(=O)OCc1c(COC(C)=O)[n+](=O)c2ccccc2n1[O-]`, the cell count in test [1] is 523. The inhibition in [1] is -7% (inactive); in test [2], -114% (inactive); in test [4], 2.46% (inactive); in [9], 17% (inactive). Besides, the nuclei count in test [2] came to 156%. Moreover, the z-score in test [3] (setting [10]) is 0.0201; in test [3] (setting [11]), -0.163; in test [3] (setting [12]) it was -0.453. The fluorescence slope in test [5] was -0.322 (inactive). Besides, the NADPH fluorescence slope in [6] is 1.5e-05 (inactive). In test [7], the slope was 0.00492 (inactive). For the same molecule, in test [8], the call was inactive.

As to `COCc1[nH]nc2c1C(c1ccccc1OC)C(C#N)=C(N)O2` (stereo unspecified), in test [1], the cell count is 633. The inhibition is -4.1% (inactive) in test [1], 27.6% (inactive) in test [2], -7.28% (inactive) in test [4] and 31.9% (inactive) in test [9]. The nuclei count in [2] came to 101%. Also, the values for the z-score in [3] (setting [10]), in [3] (setting [11]) and in [3] (setting [12]) were 0.246, 0.997 and -0.624, respectively. In addition, in [5], the fluorescence slope was -0.488 (inactive). In [6], the NADPH fluorescence slope is -1.1e-05 (inactive). For the same molecule, the slope in test [7] was 0.00544 (inactive). Besides, in [8], the molecule was classed as inactive.

Take `Cc1cc(=O)n2[nH]cnc2n1`: in test [1], the cell count is 517. In addition, the inhibition was -4.6% (inactive) in [1], -138% (inactive) in [2], 5.57% (inactive) in test [4] and -0.839% (inactive) in [9]. Moreover, the nuclei count in [2] is 125%. Besides, the z-score is 1.56 in [3] (setting [10]), -0.453 in [3] (setting [11]) and -0.845 in [3] (setting [12]). In test [5], the fluorescence slope was -0.502 (inactive). Also, in [6], the NADPH fluorescence slope was -0.000147 (inactive). Moreover, the slope in test [7] was 0.00471 (inactive). For the same molecule, the outcome in [8] was inactive.

With `COc1cccc(-c2nc(N3CCC(C)CC3)c3ccccc3n2)c1O`, in [1], the cell count came to 573. For the same molecule, the inhibition in test [1] was -3.3% (inactive); in [2] it was 48.3% (inactive); in test [4], -12.3% (inactive); in test [9] it was 9.22% (inactive). Besides, the nuclei count in test [2] came out at 120%. Moreover, the z-score in [3] (setting [10]) is 0.534; in test [3] (setting [11]), -0.819; in test [3] (setting [12]) it was 1.15. Besides, the fluorescence slope in [5] is -0.409 (inactive). Moreover, the NADPH fluorescence slope in test [6] is -3.4e-05 (inactive). In [7], the slope is 0.00378 (inactive). The call in test [8] was inactive.
